For assay [1], the target named is Serine-protein kinase ATM (Homo sapiens) (UniProt Q13315). Kind of assay: Inhibition of human recombinant ATM at 40 nM in presence of ATP by radiometric assay relative to control. A digest of the protocol: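 Panel of 327 recombinant human kinases, each assayed in vitro by radiometric activity assay in duplicate at a single inhibitor concentration per compound, chosen with reference to its ULK1 inhibition. Activity remaining was expressed as percent of vehicle control, and percent inhibition was calculated as 100 minus percent activity remaining.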

In assay [2] the target is T1, Mitogen-activated protein kinase kinase kinase 3 (Homo sapiens) (UniProt Q99759).
T1 sequence (whole entry): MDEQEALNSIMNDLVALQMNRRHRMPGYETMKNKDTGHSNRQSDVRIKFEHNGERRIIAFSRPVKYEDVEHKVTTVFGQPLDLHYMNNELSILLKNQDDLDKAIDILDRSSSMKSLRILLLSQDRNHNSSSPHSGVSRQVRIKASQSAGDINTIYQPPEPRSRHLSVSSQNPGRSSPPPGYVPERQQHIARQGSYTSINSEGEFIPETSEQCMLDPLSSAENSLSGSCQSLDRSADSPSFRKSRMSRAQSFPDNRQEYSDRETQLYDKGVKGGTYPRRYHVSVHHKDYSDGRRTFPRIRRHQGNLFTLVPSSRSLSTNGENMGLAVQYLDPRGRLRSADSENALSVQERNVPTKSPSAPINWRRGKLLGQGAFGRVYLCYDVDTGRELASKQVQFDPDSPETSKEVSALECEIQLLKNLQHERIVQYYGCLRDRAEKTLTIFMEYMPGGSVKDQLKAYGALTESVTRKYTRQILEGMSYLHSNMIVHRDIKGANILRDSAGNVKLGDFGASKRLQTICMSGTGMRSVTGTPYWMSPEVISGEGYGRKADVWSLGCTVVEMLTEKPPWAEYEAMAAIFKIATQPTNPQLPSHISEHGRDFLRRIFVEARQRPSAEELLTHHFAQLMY
Kind of assay: Inhibition of human recombinant MAP3K3 at 40 nM in presence of ATP by radiometric assay relative to control.

The target in assay [3] is Serine/threonine-protein kinase NIM1 (Homo sapiens) (UniProt Q8IY84). Nature of the assay: Inhibition of human recombinant NIM1 at 40 nM related to control ULK1.
In assay [4] the target is Ribosomal protein S6 kinase alpha-3 (Homo sapiens) (UniProt P51812). Kind of assay: Inhibition of human recombinant RSK2 at 40 nM related to control ULK1.
The target in assay [5] is Death-associated protein kinase 1 (Homo sapiens) (UniProt P53355). Nature of the assay: Inhibition of human recombinant DAPK1 at 500 nM in presence of ATP by radiometric assay relative to control.
The target of assay [6] is Serine/threonine-protein kinase Nek7 (Homo sapiens) (UniProt Q8TDX7). Nature of the assay: Inhibition of human recombinant NEK7 at 500 nM in presence of ATP by radiometric assay relative to control.
The target of assay [7] is Serine/threonine-protein kinase 32A (Homo sapiens) (UniProt Q8WU08). Nature of the assay: Inhibition of human recombinant YANK1 at 500 nM in presence of ATP by radiometric assay relative to control.
Assay [8] concerns the target Calcium/calmodulin-dependent protein kinase type II subunit delta (Homo sapiens) (UniProt Q13557). Nature of the assay: Inhibition of human recombinant CaMK2d at 500 nM related to control ULK1.
Assay [9] deals with T2, Homeodomain-interacting protein kinase 4 (Homo sapiens) (UniProt Q8NE63).
T2 sequence (whole entry): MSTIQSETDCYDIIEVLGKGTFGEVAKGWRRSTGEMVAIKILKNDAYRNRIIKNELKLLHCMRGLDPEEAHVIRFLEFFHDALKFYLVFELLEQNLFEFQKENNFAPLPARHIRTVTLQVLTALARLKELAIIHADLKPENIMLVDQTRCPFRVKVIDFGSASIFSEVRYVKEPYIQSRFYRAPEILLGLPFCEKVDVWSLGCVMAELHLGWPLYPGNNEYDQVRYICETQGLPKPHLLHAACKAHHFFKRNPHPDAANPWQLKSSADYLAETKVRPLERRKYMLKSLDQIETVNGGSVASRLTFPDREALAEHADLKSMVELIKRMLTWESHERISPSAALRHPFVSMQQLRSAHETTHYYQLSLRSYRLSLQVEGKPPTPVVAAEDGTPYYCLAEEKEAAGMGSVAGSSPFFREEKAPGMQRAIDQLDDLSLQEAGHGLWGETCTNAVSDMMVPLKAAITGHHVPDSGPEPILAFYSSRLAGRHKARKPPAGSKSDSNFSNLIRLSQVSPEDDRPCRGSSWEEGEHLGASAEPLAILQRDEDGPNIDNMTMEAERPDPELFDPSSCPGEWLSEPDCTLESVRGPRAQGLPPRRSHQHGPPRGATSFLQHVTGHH
Kind of assay: Inhibition of human recombinant HIPK4 at 500 nM related to control ULK1.

Assay [10] deals with Mitogen-activated protein kinase 11 (Homo sapiens) (UniProt Q15759). Kind of assay: Inhibition of human recombinant p38beta at 500 nM related to control ULK1.
Assay [11] concerns the target Platelet-derived growth factor receptor beta (Homo sapiens) (UniProt P09619). Kind of assay: Inhibition of human recombinant PDGFRb at 500 nM related to control ULK1.
Assay [12] addresses Serine/threonine-protein kinase pim-2 (Homo sapiens) (UniProt Q9P1W9). Kind of assay: Inhibition of human recombinant PIM2 at 500 nM related to control ULK1.
Assay [13] deals with T3, Rhodopsin kinase GRK1 (Homo sapiens) (UniProt Q15835).
T3 sequence (whole entry): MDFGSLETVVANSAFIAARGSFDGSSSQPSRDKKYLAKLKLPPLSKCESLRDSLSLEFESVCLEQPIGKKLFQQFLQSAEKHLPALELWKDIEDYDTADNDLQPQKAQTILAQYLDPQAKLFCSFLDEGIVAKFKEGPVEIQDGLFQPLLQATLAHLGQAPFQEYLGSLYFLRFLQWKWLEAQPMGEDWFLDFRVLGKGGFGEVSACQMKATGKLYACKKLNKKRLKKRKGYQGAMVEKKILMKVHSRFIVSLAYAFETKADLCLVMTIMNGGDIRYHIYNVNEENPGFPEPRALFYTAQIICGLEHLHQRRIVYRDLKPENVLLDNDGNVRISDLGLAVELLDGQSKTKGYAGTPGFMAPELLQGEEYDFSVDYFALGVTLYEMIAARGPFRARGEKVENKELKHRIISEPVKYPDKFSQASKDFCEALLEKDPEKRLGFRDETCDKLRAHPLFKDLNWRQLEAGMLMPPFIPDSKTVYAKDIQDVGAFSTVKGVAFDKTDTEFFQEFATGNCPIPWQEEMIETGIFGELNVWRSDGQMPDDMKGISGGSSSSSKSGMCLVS
Kind of assay: Inhibition of human recombinant RHOK at 15 nM in presence of ATP by radiometric assay relative to control.

Assay [14] has as its target Serine/threonine-protein kinase PLK2 (Homo sapiens) (UniProt Q9NYY3). Kind of assay: Inhibition of human recombinant PLK2 at 15 nM related to control ULK1.
For assay [15], the target named is Serine/threonine-protein kinase SIK3 (Homo sapiens) (UniProt Q9Y2K2). Kind of assay: Inhibition of human recombinant QSK at 15 nM related to control ULK1.

Data on three compounds can be found in ChEMBL document CHEMBL5653631, “A Potent and Selective ULK1 Inhibitor Suppresses Autophagy and Sensitizes Cancer Cells to Nutrient Stress” (iScience, 2018).

Calcium/calmodulin-dependent protein kinase type II subunit delta (Homo sapiens), sequence (Q13557 whole entry): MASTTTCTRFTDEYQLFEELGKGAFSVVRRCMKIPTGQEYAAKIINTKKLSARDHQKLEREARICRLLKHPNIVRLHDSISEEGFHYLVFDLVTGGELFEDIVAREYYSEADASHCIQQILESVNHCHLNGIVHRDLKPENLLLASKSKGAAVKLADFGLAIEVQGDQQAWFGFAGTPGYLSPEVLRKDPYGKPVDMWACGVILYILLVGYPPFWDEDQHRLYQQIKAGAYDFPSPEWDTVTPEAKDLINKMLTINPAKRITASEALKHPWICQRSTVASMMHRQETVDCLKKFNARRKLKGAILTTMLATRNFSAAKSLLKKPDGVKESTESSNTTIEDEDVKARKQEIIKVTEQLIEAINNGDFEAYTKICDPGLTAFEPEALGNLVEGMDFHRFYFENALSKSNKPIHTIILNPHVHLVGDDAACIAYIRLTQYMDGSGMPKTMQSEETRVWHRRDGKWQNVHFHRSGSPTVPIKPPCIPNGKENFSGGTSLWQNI
Death-associated protein kinase 1 (Homo sapiens), sequence (P53355 whole entry, looked up): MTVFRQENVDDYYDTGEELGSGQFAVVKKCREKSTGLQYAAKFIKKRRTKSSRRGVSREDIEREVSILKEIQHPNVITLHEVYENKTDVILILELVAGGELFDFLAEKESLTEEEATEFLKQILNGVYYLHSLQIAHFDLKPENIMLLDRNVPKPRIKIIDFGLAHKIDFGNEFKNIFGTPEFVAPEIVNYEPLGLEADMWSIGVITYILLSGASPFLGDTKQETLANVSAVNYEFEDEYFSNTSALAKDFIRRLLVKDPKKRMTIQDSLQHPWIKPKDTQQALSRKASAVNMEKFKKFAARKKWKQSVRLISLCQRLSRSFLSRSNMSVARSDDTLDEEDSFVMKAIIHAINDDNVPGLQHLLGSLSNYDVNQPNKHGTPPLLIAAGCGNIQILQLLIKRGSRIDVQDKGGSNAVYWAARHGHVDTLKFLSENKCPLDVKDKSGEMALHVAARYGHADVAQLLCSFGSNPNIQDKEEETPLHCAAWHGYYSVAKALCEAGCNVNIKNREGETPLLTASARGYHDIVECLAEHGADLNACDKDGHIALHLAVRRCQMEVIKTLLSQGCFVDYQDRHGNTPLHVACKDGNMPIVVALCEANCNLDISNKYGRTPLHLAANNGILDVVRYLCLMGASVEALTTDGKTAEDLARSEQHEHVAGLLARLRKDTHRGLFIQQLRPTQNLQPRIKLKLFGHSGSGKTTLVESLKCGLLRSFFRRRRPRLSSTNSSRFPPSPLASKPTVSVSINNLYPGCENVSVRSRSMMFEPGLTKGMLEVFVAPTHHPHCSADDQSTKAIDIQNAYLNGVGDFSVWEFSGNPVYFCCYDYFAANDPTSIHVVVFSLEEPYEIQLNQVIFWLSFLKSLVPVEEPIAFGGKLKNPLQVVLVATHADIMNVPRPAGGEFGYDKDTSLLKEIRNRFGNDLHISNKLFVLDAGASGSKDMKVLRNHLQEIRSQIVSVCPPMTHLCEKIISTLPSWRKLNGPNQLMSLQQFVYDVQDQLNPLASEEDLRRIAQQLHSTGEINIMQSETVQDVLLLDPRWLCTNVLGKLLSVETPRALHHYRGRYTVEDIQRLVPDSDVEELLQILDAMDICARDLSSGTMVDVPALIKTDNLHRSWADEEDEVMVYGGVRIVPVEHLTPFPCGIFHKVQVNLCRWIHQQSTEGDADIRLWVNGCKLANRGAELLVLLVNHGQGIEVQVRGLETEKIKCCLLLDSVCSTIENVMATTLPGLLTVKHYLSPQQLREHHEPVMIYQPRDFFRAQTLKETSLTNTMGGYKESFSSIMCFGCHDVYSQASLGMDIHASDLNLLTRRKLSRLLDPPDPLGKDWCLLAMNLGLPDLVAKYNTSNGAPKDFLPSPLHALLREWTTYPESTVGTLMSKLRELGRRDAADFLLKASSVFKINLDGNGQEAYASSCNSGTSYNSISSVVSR
Serine/threonine-protein kinase PLK2 (Homo sapiens), sequence (Q9NYY3 whole entry, looked up): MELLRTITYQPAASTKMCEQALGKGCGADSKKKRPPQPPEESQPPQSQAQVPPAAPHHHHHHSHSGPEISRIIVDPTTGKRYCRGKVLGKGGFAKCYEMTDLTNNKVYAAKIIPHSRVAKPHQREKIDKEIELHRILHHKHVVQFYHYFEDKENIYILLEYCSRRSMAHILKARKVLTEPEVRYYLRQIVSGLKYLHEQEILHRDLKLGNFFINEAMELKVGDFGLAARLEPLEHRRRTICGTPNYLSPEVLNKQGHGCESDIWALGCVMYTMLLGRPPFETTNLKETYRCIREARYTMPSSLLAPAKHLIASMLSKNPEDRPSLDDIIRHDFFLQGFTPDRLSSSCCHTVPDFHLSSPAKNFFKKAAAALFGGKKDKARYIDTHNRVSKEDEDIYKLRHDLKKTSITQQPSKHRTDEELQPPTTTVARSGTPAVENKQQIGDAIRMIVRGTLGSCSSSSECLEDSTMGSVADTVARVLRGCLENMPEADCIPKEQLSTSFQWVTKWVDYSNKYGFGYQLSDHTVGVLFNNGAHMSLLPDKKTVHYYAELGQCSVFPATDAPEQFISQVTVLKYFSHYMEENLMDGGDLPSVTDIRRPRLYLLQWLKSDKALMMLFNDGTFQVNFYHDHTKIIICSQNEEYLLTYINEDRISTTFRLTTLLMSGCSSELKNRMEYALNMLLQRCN
Platelet-derived growth factor receptor beta (Homo sapiens), sequence (P09619 whole entry): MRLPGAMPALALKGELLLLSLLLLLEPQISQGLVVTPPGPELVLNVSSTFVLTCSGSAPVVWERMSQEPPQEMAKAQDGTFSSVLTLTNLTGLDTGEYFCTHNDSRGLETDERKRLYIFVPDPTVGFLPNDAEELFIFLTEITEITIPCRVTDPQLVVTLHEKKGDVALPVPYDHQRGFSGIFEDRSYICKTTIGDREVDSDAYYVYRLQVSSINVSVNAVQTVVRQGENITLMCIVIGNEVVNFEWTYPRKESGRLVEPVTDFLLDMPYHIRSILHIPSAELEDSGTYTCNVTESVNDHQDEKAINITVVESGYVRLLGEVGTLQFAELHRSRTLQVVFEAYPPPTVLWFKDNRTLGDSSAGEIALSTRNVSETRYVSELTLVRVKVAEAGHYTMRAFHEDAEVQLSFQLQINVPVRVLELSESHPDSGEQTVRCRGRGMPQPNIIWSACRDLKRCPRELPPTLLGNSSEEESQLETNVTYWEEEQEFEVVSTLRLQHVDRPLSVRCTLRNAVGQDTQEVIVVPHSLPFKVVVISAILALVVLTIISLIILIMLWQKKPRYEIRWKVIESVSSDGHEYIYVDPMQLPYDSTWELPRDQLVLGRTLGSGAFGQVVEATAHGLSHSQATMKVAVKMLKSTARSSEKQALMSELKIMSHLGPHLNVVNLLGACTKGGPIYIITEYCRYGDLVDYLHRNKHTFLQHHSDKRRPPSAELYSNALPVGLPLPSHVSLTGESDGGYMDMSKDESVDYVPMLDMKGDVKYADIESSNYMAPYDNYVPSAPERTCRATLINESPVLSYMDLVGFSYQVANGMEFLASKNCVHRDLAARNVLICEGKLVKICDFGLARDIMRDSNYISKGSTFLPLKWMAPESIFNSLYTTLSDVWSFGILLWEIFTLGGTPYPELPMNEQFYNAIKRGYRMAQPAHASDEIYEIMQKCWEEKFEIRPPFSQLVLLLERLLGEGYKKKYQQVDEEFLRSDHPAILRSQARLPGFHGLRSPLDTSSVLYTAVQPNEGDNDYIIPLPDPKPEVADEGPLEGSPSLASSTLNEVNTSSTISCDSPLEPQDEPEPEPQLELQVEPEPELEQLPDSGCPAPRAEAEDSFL
Ribosomal protein S6 kinase alpha-3 (Homo sapiens), sequence (P51812 whole entry): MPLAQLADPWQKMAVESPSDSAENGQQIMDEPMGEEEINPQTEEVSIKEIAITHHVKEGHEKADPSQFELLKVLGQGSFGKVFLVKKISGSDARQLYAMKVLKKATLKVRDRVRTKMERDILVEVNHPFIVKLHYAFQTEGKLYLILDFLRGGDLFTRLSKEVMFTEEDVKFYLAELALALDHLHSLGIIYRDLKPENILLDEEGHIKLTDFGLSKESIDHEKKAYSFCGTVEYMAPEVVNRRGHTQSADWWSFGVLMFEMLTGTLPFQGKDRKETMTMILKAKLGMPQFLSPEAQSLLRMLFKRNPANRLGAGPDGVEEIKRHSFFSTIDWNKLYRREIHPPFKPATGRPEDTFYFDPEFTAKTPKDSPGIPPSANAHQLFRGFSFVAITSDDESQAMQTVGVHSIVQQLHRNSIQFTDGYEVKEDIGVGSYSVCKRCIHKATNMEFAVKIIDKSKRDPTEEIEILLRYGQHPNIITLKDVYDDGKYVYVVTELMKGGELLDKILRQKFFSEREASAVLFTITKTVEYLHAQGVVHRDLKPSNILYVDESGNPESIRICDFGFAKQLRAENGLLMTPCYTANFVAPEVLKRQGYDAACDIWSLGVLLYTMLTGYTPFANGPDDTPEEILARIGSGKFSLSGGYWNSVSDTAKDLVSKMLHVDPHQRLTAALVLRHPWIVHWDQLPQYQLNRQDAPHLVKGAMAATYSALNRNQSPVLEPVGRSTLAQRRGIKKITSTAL
Mitogen-activated protein kinase 11 (Homo sapiens), sequence (Q15759 whole entry): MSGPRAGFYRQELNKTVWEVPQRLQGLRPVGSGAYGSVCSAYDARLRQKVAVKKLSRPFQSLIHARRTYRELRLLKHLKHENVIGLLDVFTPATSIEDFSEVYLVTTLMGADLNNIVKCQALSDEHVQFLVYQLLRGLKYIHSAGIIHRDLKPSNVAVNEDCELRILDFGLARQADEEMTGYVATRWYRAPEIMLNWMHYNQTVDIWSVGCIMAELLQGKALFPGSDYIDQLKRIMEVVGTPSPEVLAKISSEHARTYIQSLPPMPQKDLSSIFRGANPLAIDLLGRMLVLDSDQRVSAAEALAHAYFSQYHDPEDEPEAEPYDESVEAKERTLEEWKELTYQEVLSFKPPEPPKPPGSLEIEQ

The inhibition is the drop in the measured response relative to a control, in per cent. With `O=C(N[C@@H](C1CC1)C(F)(F)F)c1cc(-c2cnn3cc(-c4ccc(F)cc4)cnc23)cs1`, the inhibition in [1] stood at 5%; in [2], 0%. For the same compound, the fold change (FC) in assay [3] and in assay [4] was 0 throughout.
As for `CNC(=O)c1ccccc1Oc1nc(Nc2cc(OC)c(OC)c(OC)c2)ncc1Br`, the inhibition in assay [5], in assay [6] and in [7] was 0% in each case. Besides, the fold change (FC) worked out at 0.12 in assay [8]; 0.12 in assay [9]; 0.03 in assay [10]; 0 in assay [11]; 0.03 in assay [12].
On to `CC(C)[C@H](NC(=O)c1cc(-c2cnn3cc(-c4ccc(OCCN5CCCCC5)cc4)cnc23)cs1)C(F)(F)F`, for which the inhibition in assay [13] is 0%. In addition, the fold change (FC) in assay [14] worked out at 0.05; in assay [15], 0.98.
